Data on nine compounds can be found in ChEMBL document CHEMBL1125495, “Inhibitors of human renin with C-termini derived from amides and esters of alpha-mercaptoalkanoic acids” (J Med Chem, 1992).

The target in one assay is T1, Renin (Homo sapiens, UniProt P00797).
T1 sequence (P00797 whole entry): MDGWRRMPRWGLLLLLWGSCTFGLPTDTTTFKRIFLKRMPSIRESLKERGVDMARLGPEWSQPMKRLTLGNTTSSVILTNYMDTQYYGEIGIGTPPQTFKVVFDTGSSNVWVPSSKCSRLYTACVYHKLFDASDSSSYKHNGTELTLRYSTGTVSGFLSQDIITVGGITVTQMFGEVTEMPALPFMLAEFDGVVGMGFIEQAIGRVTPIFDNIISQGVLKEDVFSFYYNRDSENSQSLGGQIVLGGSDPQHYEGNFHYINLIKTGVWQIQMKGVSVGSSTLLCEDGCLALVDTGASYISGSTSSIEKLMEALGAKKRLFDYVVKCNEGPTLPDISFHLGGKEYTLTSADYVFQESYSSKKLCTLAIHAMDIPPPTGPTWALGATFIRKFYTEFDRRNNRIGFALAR
The assay can be described thus: Inhibition of human plasma renin. Format: cell-free.

Assay [1] has as its target T2, Renin (Homo sapiens) (UniProt P00797).
T2 sequence (whole entry): T1 sequence (P00797 whole entry)
The assay can be described thus: In vivo inhibition of plasma renin activity in sodium deficient rhesus monkeys after iv administration (dose 0.26 mg/kg, determined at peak deltaMAP). Format: functional, organism-based. The arrangement: dose 0.26 mg/kg. The following applies: Cercopithecidae, target entry is the homologue from another species, at 0.26 mg/kg. In a few lines: (§1)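 Sodium-deficient rhesus monkeys (N = 2) were kept on a low-sodium diet, given furosemide the evening before, and fasted 18 h. Compound was given iv through a venous catheter in 0.05% acetic acid/5% dextrose/H2O, 20 min after vehicle. Blood was drawn periodically via an arterial access port for plasma renin activity. Percent inhibition was taken at peak ΔMAP.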

In assay [2] the test system is Rhesus monkey. The assay can be described thus: Half life of hypotensive effect in sodium deficient rhesus monkeys after iv administration (dose 0.26 mg/kg). Format: functional, organism-based. The arrangement: dose 0.26 mg/kg. The conditions noted are these: Cercopithecidae. In a few lines: (§2)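 Conscious male and female rhesus monkeys (N = 2) with chronic arterial access ports for direct MAP and heart-rate monitoring, and venous catheters for dosing. Animals were kept on a low-sodium diet, given furosemide the evening before, and fasted 18 h before and during the study. Compound was given iv in 0.05% acetic acid/5% dextrose/H2O, 20 min after a vehicle control dose. Peak changes were averaged, and the hypotensive half-life was read from time plots.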

For assay [3], the system named is Rhesus monkey. The assay can be described thus: In vivo effect on heart rate(peak deltaHR) in sodium deficient rhesus monkeys after iv administration (dose 0.26 mg/kg). Type of assay: functional, Cercopithecidae. In a few lines: as §2
For assay [4], the system named is Rhesus monkey. The assay can be described thus: In vivo on mean arterial pressure(peak deltaMAP) in sodium deficient rhesus monkeys after iv administration (dose 0.26 mg/kg). Type of assay: functional, Cercopithecidae, Artery. In short, it runs like this: as §2
For assay [5], the system named is Rhesus monkey. Description: In vivo effect on mean arterial pressure(peak deltaMAP) in sodium deficient rhesus monkeys after iv administration (dose 0.43 mg/kg). Format: functional, Cercopithecidae, Artery. In a few lines:
as §2

The target in assay [6] is T2, Renin (Homo sapiens). Description: In vivo inhibition of plasma renin activity in sodium deficient rhesus monkeys after iv administration (dose 0.43 mg/kg, determined at peak deltaMAP). Type of assay: functional, organism-based. The arrangement: dose 0.43 mg/kg. The following applies: Cercopithecidae, target entry is the homologue from another species, at 0.43 mg/kg. In a few lines: as §1

The test system of assay [7] is Rhesus monkey. Description: In vivo effect on heart rate(peak deltaHR) in sodium deficient rhesus monkeys after iv administration (dose 0.43 mg/kg). Type of assay: functional, Cercopithecidae. In a few lines: as §2
For assay [8], the system named is Rhesus monkey. Description: Half life of hypotensive effect in sodium deficient rhesus monkeys after iv administration (dose 0.43 mg/kg). Format: functional, organism-based. The arrangement: dose 0.43 mg/kg. The following applies: Cercopithecidae. In a few lines: as §2
Assay [9] addresses T2, Renin (Homo sapiens). The following applies: Cercopithecidae; Plasma; at 0.63 mg/kg.
Assay [10] relates to Rhesus monkey. Description: Half life of hypotensive effect in sodium deficient rhesus monkeys after iv administration (dose 0.31 mg/kg). Type of assay: functional, organism-based. Also noted: dose 0.31 mg/kg. The conditions noted are these: Cercopithecidae. In short, it runs like this: as §2
In assay [11] the test system is Rhesus monkey. Description: In vivo effect on heart rate(peak deltaHR) in sodium deficient rhesus monkeys after iv administration (dose 0.31 mg/kg). Format: functional, Cercopithecidae. In short, it runs like this:
as §2

For assay [12], the system named is Rhesus monkey. The assay can be described thus: In vivo effect on mean arterial pressure(peak deltaMAP) in sodium deficient rhesus monkeys after iv administration (dose 0.31 mg/kg). Format: functional, Cercopithecidae, Artery. In short, it runs like this:
as §2

Assay [13] relates to Rhesus monkey. The assay can be described thus: In vivo effect on heart rate(peak deltaHR) in sodium deficient rhesus monkeys after iv administration (dose 0.99 mg/kg). Type of assay: functional, Cercopithecidae. In a few lines:
as §2

The test system of assay [14] is Rhesus monkey. Description: Half life of hypotensive effect in sodium deficient rhesus monkeys after iv administration (dose 0.99 mg/kg). Also noted: dose 0.99 mg/kg. The following applies: Cercopithecidae. Format: functional, organism-based. In short, it runs like this:
as §2

Assay [15] addresses T2, Renin (Homo sapiens). The following applies: Cercopithecidae; at 0.99 mg/kg.
Assay [16] concerns Rhesus monkey. Description: In vivo effect on mean arterial pressure(peak deltaMAP) in sodium deficient rhesus monkeys after iv administration (dose 0.99 mg/kg). Format: functional, Cercopithecidae, Artery. In short, it runs like this: as §2
Assay [17] has as its system Rhesus monkey. The assay can be described thus: In vivo effect on heart rate(peak deltaHR) in sodium deficient rhesus monkeys after iv administration (dose 0.63 mg/kg). Format: functional, Cercopithecidae. In short, it runs like this:
as §2

Assay [18] concerns Rhesus monkey. The assay can be described thus: Half life of hypotensive effect in sodium deficient rhesus monkeys after iv administration (dose 0.63 mg/kg). Type of assay: functional, organism-based. Also noted: dose 0.63 mg/kg. The following applies: Cercopithecidae. In short, it runs like this:
as §2

Assay [19] deals with T2, Renin (Homo sapiens). The assay can be described thus: In vivo inhibition of plasma renin activity in sodium deficient rhesus monkeys after iv administration (dose 0.63 mg/kg, determined at peak deltaMAP). Type of assay: functional, organism-based. The arrangement: dose 0.63 mg/kg. The following applies: Cercopithecidae; target entry is the homologue from another species; at 0.63 mg/kg. In short, it runs like this:
as §1

Assay [20] relates to Rhesus monkey. The assay can be described thus: In vivo effect on mean arterial pressure(peak deltaMAP) in sodium deficient rhesus monkeys after iv administration (dose 0.63 mg/kg). Format: functional, Cercopithecidae, Artery. In short, it runs like this:
as §2

Broadly, the IC50 is the concentration that inhibits the measured activity by half. On to `CC(C)(C)OC(=O)N[C@@H](Cc1ccccc1)C(=O)N[C@@H](Cc1cnc[nH]1)C(=O)N[C@@H](CC1CCCCC1)[C@@H](O)C[S+]([O-])CC(=O)NCCN1CCOCC1` (stereo not given in full), for which the IC50 against Renin was 19 nM.
Usually inhibition stands for the relative decrease from the control value, in per cent. In turn, `CC(C)(C)OC(=O)N[C@@H](Cc1ccccc1)C(=O)N[C@@H](Cc1c[nH]cn1)C(=O)N[C@@H](CC1CCCCC1)[C@@H](O)CSCC(=O)NC1CN2CCC1CC2` (stereo not given in full) showed an inhibition against Renin (Homo sapiens) [1] of 93%. The T1/2 in the assay with Rhesus monkey [2] is below 10 min. Besides, in the assay with Rhesus monkey [3], the “Peak deltaHR” value was -18 beats min-1. In addition, in the assay with Rhesus monkey [4], the “Peak deltaMAP” value was -20 mmHg. The same compound gave an IC50 at Renin of 29 nM.
Take `CC(C)(C)OC(=O)N[C@@H](Cc1ccccc1)C(=O)N[C@@H](Cc1c[nH]cn1)C(=O)N[C@@H](CC1CCCCC1)[C@@H](O)CSCC(=O)NCCN1CCOCC1`: the “Peak deltaMAP” value in the assay with Rhesus monkey [5] is given as -20.5 mmHg. For the same compound, the inhibition against Renin (Homo sapiens) [6] is 90%. For the same compound, in the assay on Rhesus monkey [7], the “Peak deltaHR” value is given as -26 beats min-1. For the same compound, the T1/2 in the assay with Rhesus monkey [8] was below 10 min.
With `CC(C)(C)OC(=O)N[C@@H](Cc1ccccc1)C(=O)N[C@@H](Cc1cnc[nH]1)C(=O)N[C@@H](CC1CCCCC1)[C@@H](O)CSCC(=O)NCCN1CCOCC1`, the IC50 against Renin came to 40 nM.
In the case of `CN1CCN(C(=O)CSC[C@H](O)[C@H](CC2CCCCC2)NC(=O)[C@H](Cc2c[nH]cn2)NC(=O)[C@H](Cc2ccccc2)NC(=O)OC(C)(C)C)CC1`, on Renin (Homo sapiens) [9], the inhibition is 86%. In addition, in the assay with Rhesus monkey [10], the T1/2 was below 10 min. Moreover, the “Peak deltaHR” value in the assay on Rhesus monkey [11] stood at 4 beats min-1. In addition, the “Peak deltaMAP” value in the assay with Rhesus monkey [12] is reported as -25 mmHg.
As to `CN1CCN(C(=O)CS(=O)(=O)C[C@H](O)[C@H](CC2CCCCC2)NC(=O)[C@H](Cc2c[nH]cn2)NC(=O)[C@H](Cc2ccccc2)NC(=O)OC(C)(C)C)CC1`, the half-maximal inhibitory concentration (IC50) at Renin is 20 nM.
As for `CC(C)(C)OC(=O)N[C@@H](Cc1ccccc1)C(=O)N[C@@H](Cc1c[nH]cn1)C(=O)N[C@@H](CC1CCCCC1)[C@@H](O)CSCC(=O)NCc1ccncc1`, the “Peak deltaHR” value in the assay on Rhesus monkey [13] is recorded as -26 beats min-1. Further, the T1/2 in the assay on Rhesus monkey [14] is below 10 min. Also, the inhibition at Renin (Homo sapiens) [15] was 88%. The “Peak deltaMAP” value in the assay with Rhesus monkey [16] is -16 mmHg.
As to `CC(C)(C)OC(=O)N[C@@H](Cc1ccccc1)C(=O)N[C@@H](Cc1c[nH]cn1)C(=O)N[C@@H](CC1CCCCC1)[C@@H](O)CS(=O)(=O)CC(=O)NC1CCN(Cc2ccccc2)CC1`, half-maximal inhibition against Renin (IC50) was put at 34 nM.
As for `CCOC(=O)CSC[C@H](O)[C@H](CC1CCCCC1)NC(=O)[C@H](Cc1c[nH]cn1)NC(=O)[C@H](Cc1ccccc1)NC(=O)OC(C)(C)C`, the “Peak deltaHR” value in the assay with Rhesus monkey [17] is given as -23 beats min-1. The same compound returned a T1/2 with Rhesus monkey [18] below 10 min. The compound further registered an inhibition against Renin (Homo sapiens) [19] of 87%. For the same compound, the “Peak deltaMAP” value with Rhesus monkey [20] is recorded as -15 mmHg.
